Legend:
[1] = system: MCF7; assay: Induction of apoptosis in human MCF7 cells assessed as viable cells at 8 uM after 12 hrs by annexin V-FITC/propidium iodide staining-based flow cytometry (reference value: 85.4%); format: functional; details: MCF7, 12 h, read-out: Activity
Method in brief: (§1)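 MCF-7 cells were plated at 5.0 × 10^6 cells/mL and held 12 or 24 h at 37 °C. Exponentially growing cells then received complete medium (blank) or compound at 0, 2, 4 or 8 for 12 or 24 h. Harvested cells were stained with Annexin V-FITC/PI and analysed by flow cytometry. Quadrants were scored as live, early apoptotic (annexin+/PI−), late apoptotic (double positive) and damaged (PI+ only).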

[2] = system: MCF7; assay: Induction of apoptosis in human MCF7 cells assessed as early apoptotic cells at 2 uM after 24 hrs by annexin V-FITC/propidium iodide staining-based flow cytometry (reference value: 4.5%); format: functional; method in brief: as §1
[3] = system: MCF7; assay: Induction of apoptosis in human MCF7 cells assessed as late apoptotic cells at 2 uM after 24 hrs by annexin V-FITC/propidium iodide staining-based flow cytometry (reference value: 2.1%); format: functional; method in brief: as §1
[4] = system: MCF7; assay: Induction of apoptosis in human MCF7 cells assessed as necrotic cells at 2 uM after 24 hrs by annexin V-FITC/propidium iodide staining-based flow cytometry (reference value: 6.2%); format: functional; method in brief: as §1
[5] = system: MCF7; assay: Induction of apoptosis in human MCF7 cells assessed as viable cells at 2 uM after 24 hrs by annexin V-FITC/propidium iodide staining-based flow cytometry (reference value: 87.1%); format: functional; details: MCF7, 24 h, read-out: Activity; method in brief: as §1
[6] = system: MCF7; assay: Induction of apoptosis in human MCF7 cells assessed as necrotic cells at 4 uM after 24 hrs by annexin V-FITC/propidium iodide staining-based flow cytometry (reference value: 6.2%); format: functional; method in brief: as §1
[7] = system: MCF7; assay: Induction of apoptosis in human MCF7 cells assessed as early apoptotic cells at 8 uM after 24 hrs by annexin V-FITC/propidium iodide staining-based flow cytometry (reference value: 4.5%); format: functional; method in brief: as §1
[8] = system: MCF7; assay: Induction of apoptosis in human MCF7 cells assessed as late apoptotic cells at 8 uM after 24 hrs by annexin V-FITC/propidium iodide staining-based flow cytometry (reference value: 2.1%); format: functional; method in brief: as §1
[9] = system: MCF7; assay: Induction of apoptosis in human MCF7 cells assessed as necrotic cells at 8 uM after 24 hrs by annexin V-FITC/propidium iodide staining-based flow cytometry (reference value: 6.2%); format: functional; method in brief: as §1
[10] = system: MCF7; assay: Induction of apoptosis in human MCF7 cells assessed as viable cells at 8 uM after 24 hrs by annexin V-FITC/propidium iodide staining-based flow cytometry (reference value: 87.1%); format: functional; details: MCF7, 24 h, read-out: Activity
[11] = system: MCF7; assay: Induction of apoptosis in human MCF7 cells after 12 to 24 hrs by annexin V-FITC/propidium iodide staining-based flow cytometry; format: functional, cell-based; method in brief: as §1
[12] = system: MCF7; assay: Induction of apoptosis in human MCF7 cells at 2 to 8 uM by annexin V-FITC/propidium iodide staining-based flow cytometry; format: functional, cell-based; details: TDE = time-dependent effect
[13] = system: MCF7; assay: Cell cycle arrest in human MCF7 cells assessed as accumulation at G1/G0 phase at 2 uM after 12 hrs by propidium iodide staining-based flow cytometry (reference value: 60.51%); format: functional
[14] = system: MCF7; assay: Cell cycle arrest in human MCF7 cells assessed as accumulation at S phase at 2 uM after 12 hrs by propidium iodide staining-based flow cytometry (reference value: 26.65%); format: functional
[15] = system: MCF7; assay: Cell cycle arrest in human MCF7 cells assessed as accumulation at G1/G0 phase at 4 uM after 12 hrs by propidium iodide staining-based flow cytometry (reference value: 60.51%); format: functional
[16] = system: MCF7; assay: Cell cycle arrest in human MCF7 cells assessed as accumulation at S phase at 4 uM after 12 hrs by propidium iodide staining-based flow cytometry (reference value: 26.65%); format: functional
[17] = system: MCF7; assay: Cell cycle arrest in human MCF7 cells assessed as accumulation at G1/G0 phase at 8 uM after 12 hrs by propidium iodide staining-based flow cytometry (reference value: 60.51%); format: functional
[18] = system: MCF7; assay: Cell cycle arrest in human MCF7 cells assessed as accumulation at G2/M phase at 8 uM after 12 hrs by propidium iodide staining-based flow cytometry (reference value: 16.53%); format: functional
[19] = system: MCF7; assay: Cell cycle arrest in human MCF7 cells assessed as accumulation at G1/G0 phase at 2 uM after 24 hrs by propidium iodide staining-based flow cytometry (reference value: 46.77%); format: functional
[20] = system: MCF7; assay: Cell cycle arrest in human MCF7 cells assessed as accumulation at S phase at 2 uM after 24 hrs by propidium iodide staining-based flow cytometry (reference value: 40.08%); format: functional
[21] = system: MCF7; assay: Cell cycle arrest in human MCF7 cells assessed as accumulation at S phase at 4 uM after 24 hrs by propidium iodide staining-based flow cytometry (reference value: 40.08%); format: functional
[22] = system: MCF7; assay: Cell cycle arrest in human MCF7 cells assessed as accumulation at S phase at 8 uM after 24 hrs by propidium iodide staining-based flow cytometry (reference value: 40.08%); format: functional
[23] = system: MCF7; assay: Cell cycle arrest in human MCF7 cells assessed as accumulation at G2/M phase at 8 uM after 24 hrs by propidium iodide staining-based flow cytometry (reference value: 16.27%); format: functional
[24] = system: MCF7; assay: Cell cycle arrest in human MCF7 cells assessed as accumulation at G2/M phase after 12 to 24 hrs by propidium iodide staining-based flow cytometry; format: functional
[25] = system: HEK293; assay: Cytotoxicity against human HEK293 cells after 72 hrs by MTT assay; format: cell-based; details: HEK293, 72 h
[26] = system: MCF7; assay: Induction of apoptosis in human MCF7 cells assessed as early apoptotic cells at 2 uM after 12 hrs by annexin V-FITC/propidium iodide staining-based flow cytometry (reference value: 7.2%); format: functional; method in brief: as §1
[27] = system: MCF7; assay: Induction of apoptosis in human MCF7 cells assessed as late apoptotic cells at 2 uM after 12 hrs by annexin V-FITC/propidium iodide staining-based flow cytometry (reference value: 2.7%); format: functional; method in brief: as §1
[28] = system: MCF7; assay: Induction of apoptosis in human MCF7 cells assessed as necrotic cells at 2 uM after 12 hrs by annexin V-FITC/propidium iodide staining-based flow cytometry (reference value: 4.7%); format: functional; method in brief: as §1
[29] = system: MCF7; assay: Induction of apoptosis in human MCF7 cells assessed as viable cells at 2 uM after 12 hrs by annexin V-FITC/propidium iodide staining-based flow cytometry (reference value: 85.4%); format: functional; details: MCF7, 12 h, read-out: Activity; method in brief: as §1
[30] = system: MCF7; assay: Induction of apoptosis in human MCF7 cells assessed as early apoptotic cells at 4 uM after 12 hrs by annexin V-FITC/propidium iodide staining-based flow cytometry (reference value: 7.2%); format: functional; method in brief: as §1
[31] = system: MCF7; assay: Induction of apoptosis in human MCF7 cells assessed as necrotic cells at 4 uM after 12 hrs by annexin V-FITC/propidium iodide staining-based flow cytometry (reference value: 4.7%); format: functional; method in brief: as §1
[32] = system: MCF7; assay: Induction of apoptosis in human MCF7 cells assessed as viable cells at 4 uM after 12 hrs by annexin V-FITC/propidium iodide staining-based flow cytometry (reference value: 85.4%); format: functional; details: MCF7, 12 h, read-out: Activity; method in brief: as §1
[33] = system: MCF7; assay: Induction of apoptosis in human MCF7 cells assessed as early apoptotic cells at 8 uM after 12 hrs by annexin V-FITC/propidium iodide staining-based flow cytometry (reference value: 7.2%); format: functional; method in brief: as §1
[34] = system: MCF7; assay: Induction of apoptosis in human MCF7 cells assessed as necrotic cells at 8 uM after 12 hrs by annexin V-FITC/propidium iodide staining-based flow cytometry (reference value: 4.7%); format: functional; method in brief: as §1

`O=C(CSC(=S)N[C@H]1CCOC1=O)Nc1ccc(C(=O)/C=C/c2ccccc2Cl)cc1` gave a viability at 8 µM [1] of 75.9%, an Activity [2] of 16.4% and an Activity [3] of 2.1%. The Activity [4] was 5.7%, the viability at 2 µM [5] was 75.8% and the Activity [6] was 4.1%. For the same molecule, the Activity [7] was 43.2%, the Activity [8] was 6.1% and the Activity [9] was 4.8%. The viability at 8 µM [10] was 46%, the Activity [11] was “Dose-dependent effect” and the Activity [12] was “tde”. For the same molecule, the Activity [13] was 67.5%, the Activity [14] was 23.92% and the Activity [15] was 58.39%. For the same molecule, the Activity [16] was 24.4%, the Activity [17] was 46.48% and the Activity [18] was 33.6%. The Activity [19] was 40.44%, the Activity [20] was 32.7% and the Activity [21] was 20.43%. The Activity [22] was 33.39%, the Activity [23] was 63.06% and the Activity [24] was “Dose-dependent effect”. For the same molecule, the IC50 [25] was 21.1 µM, the Activity [26] was 11.4% and the Activity [27] was 1.7%. It also gave an Activity [28] of 4.9%, a viability at 2 µM [29] of 82.1% and an Activity [30] of 14.7%. For the same molecule, the Activity [31] was 5.6%, the viability at 4 µM [32] was 77.9% and the Activity [33] was 19%. For the same molecule, the Activity [34] was 3.5%.

Source: ChEMBL document CHEMBL3414565, “Discovery of novel AHLs as potent antiproliferative agents” (Eur J Med Chem, 2015)
